# Test results: ChEMBL document CHEMBL4673191, “A scaffold hopping strategy to generate new aryl-2-amino pyrimidine MRSA biofilm inhibitors” (RSC Med Chem, 2021)
# Activity calls are given as the source filed them. The rule behind the calls is not given here.
# Experiments:
# Acinetobacter baumannii [1] = assay: Antibacterial activity against Acinetobacter baumannii ATCC 4106 assessed as reduction in bacterial growth incubated for 16 hrs by broth microdilution assay; type: functional
# Method in brief: (§1)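 Bacteria grown 4–6 h in CAMHB, subcultured to 5 x 10⁵ CFU/mL in fresh CAMHB. Compound added from 100 mM DMSO stock, then 2-fold serial dilution in microtiter plate; untreated and media-only wells as controls. Stationary incubation at 37 °C for 16 h, then OD₆₀₀ read. MIC taken as lowest concentration giving 90% growth inhibition vs untreated. Duplicate, repeated at least twice.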
# Staphylococcus aureus [2] = assay: Inhibition of biofilm formation in methicillin-resistant Staphylococcus aureus ATCC 43300 incubated for 24 hrs by crystal violet staining based assay; type: functional, organism-based; conditions: ATCC 43300, 24 h
# Method in brief: (§2)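 Overnight culture subcultured to OD600 0.01 in TSB with 2.0% (w/v) glucose; compound diluted in this medium, 100 µL per well of PVC plates, static incubation 24 h at 37 °C. Wells washed with water, stained with 0.1% crystal violet 30 min at ambient temperature, stain solubilized in ethanol, OD540 read minus no-biofilm background. Duplicates, at least two separate repeats.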
# Acinetobacter baumannii [3] = assay: Potentiation of colistin-induced antibacterial activty against Acinetobacter baumannii ATCC 4106 assessed as colistin MIC at 60 uM incubated for 16 hrs by broth microdilution assay (reference value: 1024 microg/ml); type: functional
# Method in brief: (§3)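 Cultures grown 4–6 h in CAMHB, diluted to 5 x 10⁵ CFU/mL. Compound added to aliquots from 100 mM DMSO stock; one aliquot left undosed for colistin MIC alone. Colistin serially diluted 2-fold in the compound-dosed suspension; compound-alone wells kept. Stationary, 37 °C, 16 h, then OD₆₀₀. Colistin MIC = lowest concentration giving 90% growth inhibition vs untreated. Duplicate, at least twice.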
# Klebsiella pneumoniae [4] = assay: Antibacterial activity against Klebsiella pneumoniae B9 assessed as reduction in bacterial growth incubated for 16 hrs by broth microdilution assay; type: functional; method in brief: as §1
# Staphylococcus aureus [5] = assay: Antibiofilm activity against preformed methicillin-resistant Staphylococcus aureus ATCC 43300 assessed as dispersion of biofilm at 100 uM incubated for 24 hrs by crystal violet staining based assay; type: functional, organism-based
# Method in brief: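 Overnight culture in TSB + 2.0% glucose subcultured to OD600 0.01 in TSBG; 100 µL per well of PVC plates, static 37 °C for 24 h to form biofilm. After washing, compound in medium added for a further 24 h at 37 °C; medium-only control. Washed, 0.1% crystal violet 30 min, ethanol-solubilized, OD540 with no-biofilm background subtracted. Duplicates, ≥2 repeats.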
# Staphylococcus aureus [6] = assay: Inhibition of biofilm formation in methicillin-resistant Staphylococcus aureus ATCC 43300 at 200 uM incubated for 24 hrs by crystal violet staining based assay relative to control; type: functional; method in brief: as §2
# Staphylococcus aureus [7] = assay: Antibacterial activity against methicillin-resistant Staphylococcus aureus ATCC 43300 assessed as inhibition of planktonic bacterial growth at IC50 incubated for 24 hrs by colony counter analysis; type: functional
# Method in brief: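 MRSA 43300 grown overnight in TSB with 2.0% glucose (TSBG), inoculated into fresh TSBG at OD600 0.01, compound added to 3 mL tube cultures; untreated control. Shaken at 37 °C; samples at 2, 4, 6, 8, 24 h serially diluted in TSBG, plated on nutrient agar, incubated overnight at 37 °C, colonies counted. Duplicates, at least two separate repeats.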
# Staphylococcus aureus [8] = assay: Inhibition of biofilm formation in methicillin-resistant Staphylococcus aureus ATCC 33591 incubated for 24 hrs by crystal violet staining based assay; type: functional, organism-based; conditions: ATCC 33591, 24 h; method in brief: as §2
# [9] = Hemolytic activity against sheep blood assessed as blood cell lysis at 200 uM incubated for 1 hr by UV-visible spectrophotometry; type: ADME, tissue-based, Ovis aries; conditions: sheep blood cells, read-out: Activity
# Method in brief: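 Defibrinated sheep blood centrifuged, washed and resuspended in PBS three times, then diluted 10-fold. Compound added from DMSO stock; 1% Triton X as 100% lysis and PBS as zero lysis. Shaken at 200 rpm, 37 °C, 1 h, then centrifuged. Supernatant diluted 40-fold in water and absorbance read at 540 nm.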
# Klebsiella pneumoniae [10] = assay: Effect on lipid A substitution pattern of lipopolysaccharide in Klebsiella pneumoniae B9 by mass spectrometry; type: functional
# Klebsiella pneumoniae [11] = assay: Potentiation of colistin-induced antibacterial activty against Klebsiella pneumoniae B9 assessed as fractional inhibitory concentration index incubated for 16 hrs in presence of colistin by checkerboard assay; type: functional
# Method in brief: (§4)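 Checkerboard in CAMHB inoculated with K. pneumoniae at 5 x 10⁵ CFU/mL. Compound serially diluted 2-fold down rows and colistin across columns, starting each at 2x top concentration; one row and one column give single-agent MICs.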
# Klebsiella pneumoniae [12] = assay: Potentiation of colistin-induced antibacterial activty against Klebsiella pneumoniae A5 assessed as fractional inhibitory concentration index incubated for 16 hrs in presence of colistin by checkerboard assay; type: functional; method in brief: as §4
# Klebsiella pneumoniae [13] = assay: Potentiation of colistin-induced antibacterial activity against Klebsiella pneumoniae B9 assessed as colistin MIC at 60 uM incubated for 16 hrs by broth microdilution assay (reference value: 512 ug/ml); type: functional; method in brief: as §3
# Klebsiella pneumoniae [14] = assay: Potentiation of colistin-induced antibacterial activty against Klebsiella pneumoniae F2210219mcr-1 assessed as fractional inhibitory concentration index incubated for 16 hrs in presence of colistin by checkerboard assay; type: functional; method in brief: as §4
# Staphylococcus aureus [15] = assay: Inhibition of biofilm formation in methicillin-resistant Staphylococcus aureus BAA-44 incubated for 24 hrs by crystal violet staining based assay; type: functional, organism-based; conditions: BAA-44, 24 h; method in brief: as §2
# Klebsiella pneumoniae [16] = assay: Potentiation of colistin-induced antibacterial activty against Klebsiella pneumoniae B9 assessed as fold reduction in colistin MIC at 60 uM incubated for 16 hrs by broth microdilution assay; type: functional; method in brief: as §3
# Staphylococcus aureus [17] = assay: Inhibition of biofilm formation in methicillin-resistant Staphylococcus aureus ATCC 6538 incubated for 24 hrs by crystal violet staining based assay; type: functional, organism-based; conditions: ATCC 6538, 24 h; method in brief: as §2
SMILES,MIC (Acinetobacter baumannii [1]) [µM],IC50 (Staphylococcus aureus [2]) [µM],MIC (Acinetobacter baumannii [3]) [µg/mL],MIC (Klebsiella pneumoniae [4]) [µM],Activity (Staphylococcus aureus [5]),inhibition at 200 µM (Staphylococcus aureus [6]) [%],MIC (Staphylococcus aureus [7]) [µM],IC50 (Staphylococcus aureus [8]) [µM],"hemolysis at 1 h, 200 µM [9] [%]",Activity (Klebsiella pneumoniae [10]),Activity (Staphylococcus aureus [7]),fractional inhibitory concentration index (FICI) (Klebsiella pneumoniae [11]),fractional inhibitory concentration index (FICI) (Klebsiella pneumoniae [12]),MIC (Klebsiella pneumoniae [13]) [µg/mL],fractional inhibitory concentration index (FICI) (Klebsiella pneumoniae [14]),IC50 (Staphylococcus aureus [15]) [µM],fold change (FC) (Klebsiella pneumoniae [16]),IC50 (Staphylococcus aureus [17]) [µM]
Cl.Nc1ncc(-c2ccccc2NC(=O)c2cc(Br)cc(Br)c2)cn1,≥ 200,69,> 64,≥ 200,inactive,> 50,,,,,,,,,,,,
Cl.Nc1nccc(-c2cccc(NC(=O)c3cc(F)cc(F)c3)c2)n1,≥ 200,> 200,> 64,≥ 200,inactive,> 50,,,,,,,,,,,,
Nc1nccc(-c2cccc(NC(=O)c3cc(Cl)cc(Br)c3)c2)n1,,27.6,,,,,> 200,,,,,,,,,,,
Cl.Nc1nccc(-c2ccc(NC(=O)c3cc(Br)cc(Br)c3)cc2)n1,≥ 200,> 50,> 64,≥ 200,inactive,> 50,,,,,,,,,,,,
Cl.Nc1nccc(-c2ccc(NC(=O)c3cc(F)cc(F)c3)cc2)n1,≥ 200,> 200,> 64,≥ 200,inactive,> 50,,,,,,,,,,,,
Cl.Nc1ncc(-c2ccccc2NC(=O)c2cc(Cl)cc(Cl)c2)cn1,≥ 200,> 100,> 64,≥ 200,inactive,> 50,,,,,,,,,,,,
Cl.Nc1nccc(-c2ccccc2NC(=O)c2cc(Br)cc(Br)c2)n1,≥ 200,> 200,> 64,≥ 200,inactive,> 50,,,,,,,,,,,,
Cl.Nc1ncc(-c2ccc(NC(=O)c3cc(Cl)cc(Cl)c3)cc2)cn1,≥ 200,> 200,> 64,≥ 200,inactive,> 50,,,,,,,,,,,,
Cl.Nc1ncc(-c2cccc(NC(=O)c3cc(Br)cc(Br)c3)c2)cn1,≥ 200,43,> 64,≥ 200,inactive,> 50,,,,,,,,,,,,
Cl.Nc1ncc(-c2ccc(NC(=O)c3cc(Br)cc(Br)c3)cc2)cn1,≥ 200,> 100,> 64,≥ 200,inactive,> 50,,,,,,,,,,,,
Cl.Nc1nccc(-c2cccc(NC(=O)c3cc(Br)cc(Br)c3)c2)n1,≥ 200,17.4,> 64,≥ 200,inactive,> 50,,20.2,3.4,inactive,inactive,<=0.09,<=0.31,16,<=0.19,14.1,32,15.6
CCCCCCCCCC(=O)NCCCc1cnc(N)nc1,,,,,,,,,,,,,,,,72,,
Cl.Nc1nccc(-c2ccc(NC(=O)c3cc(Cl)cc(Cl)c3)cc2)n1,≥ 200,41,> 64,≥ 200,inactive,> 50,,,,,,,,,,,,
Cl.Nc1ncc(-c2ccccc2NC(=O)c2cc(F)cc(F)c2)cn1,≥ 200,> 200,> 64,≥ 200,inactive,> 50,,,,,,,,,,,,
Cl.Nc1ncc(-c2ccc(NC(=O)c3cc(F)cc(F)c3)cc2)cn1,≥ 200,> 200,> 64,≥ 200,inactive,> 50,,,,,,,,,,,,
Cl.Nc1ncc(-c2cccc(NC(=O)c3cc(F)cc(F)c3)c2)cn1,≥ 200,> 200,> 64,≥ 200,inactive,> 50,,,,,,,,,,,,
Cl.Nc1ncc(-c2cccc(NC(=O)c3cc(Cl)cc(Cl)c3)c2)cn1,≥ 200,> 200,> 64,≥ 200,inactive,> 50,,,,,,,,,,,,
Cl.Nc1nccc(-c2ccccc2NC(=O)c2cc(Cl)cc(Cl)c2)n1,≥ 200,> 50,> 64,≥ 200,inactive,> 50,,,,,,,,,,,,
Cl.Nc1nccc(-c2cccc(NC(=O)c3cc(Cl)cc(Cl)c3)c2)n1,≥ 200,26.4,> 64,≥ 200,inactive,> 50,,26.6,5,,inactive,,,,,29.5,,24.9
Cl.Nc1nccc(-c2ccccc2NC(=O)c2cc(F)cc(F)c2)n1,≥ 200,> 200,> 64,≥ 200,inactive,> 50,,,,,,,,,,,,
